Results pooled from the literature.
Protocols differ between the studies behind these lines. pIC50: −log10 of the molar value.
Cell line: NCI-H1299
Observed: cell growth or viability

CC(C)C[C@H](NC(=O)[C@H](Cc1ccccc1)NC(=O)c1cnccn1)B(O)O has a pIC50 of 8.00 (ATP luminescence).
With COc1cc2c(Nc3ccc(NC(=O)c4ccccc4)cc3)ncnc2cc1OCCCN1CCOCC1 the pIC50 was 5.96 (MTS; 48 h).
With COc1ccccc1/C=C/CNCC(O)COc1cccc2c1[nH]c1ccccc12 (centres unmarked) the pIC50 was 4.79 (CCK-8; 72 h).
The pIC50 of C/C(=N\O)c1ccc(-c2ccc(O)c(Cl)c2)c(Cl)c1O is reported as 4.34 (MTT; 48 h).
For COc1ccccc1/C=C/CNCC(O)COc1ccc2ncccc2c1 (centres unmarked), the pIC50 was under 4.00 (CCK-8; 72 h).
O=c1[nH]cc(S(=O)(=O)Nc2cccc(-c3nnc(-c4cccc(Cl)c4)o3)c2)c(=O)[nH]1 has a pIC50 of 4.56 (MTT; 24 h).
COc1ccccc1/C=C/CNCC(O)COc1cccc2ncccc12 (centres unmarked) has a pIC50 of 4.44 (CCK-8; 72 h).
For OCc1cn(Cc2cccc(Cl)c2)c2ccccc12, the pIC50 was at most 4.89 (SRB; 72 h).
COc1cc(Nc2nccc(-c3cnn4nc(OC)ccc34)n2)cc(C(F)(F)F)c1 has a pIC50 of 6.59 (ATP luminescence).
The pIC50 of OCc1cn(Cc2ccc(Cl)cc2)c2ccccc12 is reported as at most 4.89 (SRB; 72 h).
C/C(=N\O)c1ccc(-c2ccc(O)c(C)c2)c(Cl)c1O gave a pIC50 of 4.52 (MTT; 48 h).
